Source: publication PMC4229637 (British Journal of Cancer, 2014)
Read-outs that look alike come from different tables or passages of the source. Blank lines part the entries; values can stand above or below the molecule they belong to.

Assays:
patients = settings: cited from earlier work; for main toxicities: single agent phase I
[1] = MK-0752 plasma concentration; format: in vivo, human
Outline: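 Test compound was given orally at 1800 mg once weekly with IV anti-IGF-1R antibody once weekly, in 28-day cycles. Pre-dose plasma was taken weekly during cycle 1 and on day 1 of subsequent cycles. Plasma levels were quantified by validated HPLC-MS/MS.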

AKT1 = settings: read-out: IC50 AKT1; ref Yap et al, 2011; cited from earlier work
AKT2 = settings: read-out: IC50 AKT2; ref Yap et al, 2011; cited from earlier work
[2] = ref Biondo et al, 2011, Yap et al; cited from earlier work
[3] = MK-2206 plasma concentration; format: in vivo, human; settings: for Plasma MK-2206, Median / Plasma MK-2206, Range: cycle 1 day 8
AKT3 = settings: read-out: IC50 AKT3; ref Yap et al, 2011; cited from earlier work
[4] = Ridaforolimus concentration in whole blood; format: in vivo, human; settings: cycle 1 day 8; Dalotuzumab (10 mg kg^–1 QW)+ridaforolimus (20 mg QD × 5); N=4; some samples up to 2.5 h post dose
[5] = Dalotuzumab concentration in serum; format: in vivo, human; settings: for Serum dalotuzumab, Median / Serum dalotuzumab, Range: cycle 1 day 8
[6] = cycle 1 day 8, Dalotuzumab (7.5 mg kg^–1 QW)+MK-0752 (1800 mg QW), N=3
[7] = Dalotuzumab (10 mg kg^–1 QW)+MK-2206 (90 mg QW), N=3
[8] = Dalotuzumab (10 mg kg^–1 QW)+MK-2206 (135 mg QW), N=8
[9] = Dalotuzumab (10 mg kg^–1 QW)+MK-2206 (150 mg QW), N=10
[10] = Dalotuzumab (10 mg kg^–1 QW)+MK-2206 (200 mg QW), N=3
[11] = phase I clinical trial of single-agent dalotuzumab, ref Atzori et al, 2011
[12] = Dalotuzumab (7.5 mg kg^–1 QW)+MK-0752 (1800 mg QW), N=4
[13] = Dalotuzumab (10 mg kg^–1 QW)+MK-0752 (1800 mg QW), N=11
[14] = Dalotuzumab (10 mg kg^–1 QW)+ridaforolimus (20 mg QD × 5), N=2

Plasma MK-0752, Median [1, 6]: 8.06 μmol l^–1 | Plasma MK-0752, Range [1, 6]: 1.49–11.6 μmol l^–1 | Plasma MK-0752, Median ([1]; cycle 1 day 8, Dalotuzumab (10 mg kg^–1 QW)+MK-0752 (1800 mg QW), N=11): 1.63 μmol l^–1 | plasma trough levels, patients receiving 7.5 mg kg^–1 vs 10 mg kg^–1 dalotuzumab ([1]; weekly dosing with 1800 mg MK-0752): comparable
Molecule: O=C(O)CC[C@H]1CC[C@@](c2cc(F)ccc2F)(S(=O)(=O)c2ccc(Cl)cc2)CC1 [MK-0752]
main toxicities (patients; ref Krop et al, 2012): fatigue, nausea, and diarrhoea

dose proportional increase of Ctrough levels ([3]; MK-2206 90, 135, 150, and 200 mg QW): not discernible | Plasma MK-2206, Median [3, 7]: 12.9 nmol l^–1 | Plasma MK-2206, Range [3, 7]: 10.3–20.4 nmol l^–1 | Plasma MK-2206, Median [3, 8]: 29.1 nmol l^–1 | Plasma MK-2206, Range [3, 8]: 0.687–41.1 nmol l^–1 | Plasma MK-2206, Median [3, 9]: 9.08 nmol l^–1 | Plasma MK-2206, Range [3, 9]: 0.736–26.7 nmol l^–1 | Plasma MK-2206, Median [3, 10]: 37.6 nmol l^–1 | Plasma MK-2206, Range [3, 10]: 20.3–50.9 nmol l^–1
Molecule: NC1(c2ccc(-c3nc4ccn5c(=O)[nH]nc5c4cc3-c3ccccc3)cc2)CCC1 [MK-2206]
main toxicities (patients; ref Biondo et al, 2011, Yap et al): rash, nausea, vomiting, diarrhoea, and hyperglycaemia | RP2D (patients; single agent, weekly, ref Biondo et al, 2011): 135 to 200 mg | IC50 (AKT1): […] | IC50 (AKT2): 0.012 µM | half-life [2]: 40 to 100 h | IC50 (AKT3): 0.065 µM

Whole blood ridaforolimus, Median [4]: 86.7 ng ml^–1 | Whole blood ridaforolimus, Range [4]: 3.12–184 ng ml^–1
Molecule: CO[C@H]1C[C@@H]2CC[C@@H](C)[C@@](O)(O2)C(=O)C(=O)N2CCCC[C@H]2C(=O)O[C@H]([C@H](C)C[C@@H]2CC[C@@H](OP(C)(C)=O)[C@H](OC)C2)CC(=O)[C@H](C)/C=C(\C)[C@@H](O)[C@@H](OC)C(=O)[C@H](C)C[C@H](C)/C=C/C=C/C=C/1C [Ridaforolimus]
RP2D (patients; IV, 5 days every 2 weeks, ref Mita et al, 2008): 12.5 mg daily | Main adverse events (patients; single agent phase I trials, ref Mita et al, 2013, Mita et al, 2008): mucositis, fatigue, rash, nausea, diarrhoea, myelosuppression, and dyslipidaemia

Molecule: Dalotuzumab: humanised IgG1 monoclonal antibody that binds IGF-1R
Maximum tolerated dose (MTD) (patients; [11]): not reached | most common adverse events (patients; [11]): fatigue, hyperglycaemia, and back pain | recommended phase II dose (RP2D) (patients; [11]): 10 mg kg^–1 per week | Serum dalotuzumab, Median [5, 12]: 39.3 μg ml^–1 | Serum dalotuzumab, Range [5, 12]: 16.7–91.7 μg ml^–1 | Serum dalotuzumab, Median [5, 13]: 41.7 μg ml^–1 | Serum dalotuzumab, Range [5, 13]: 5.69–97.9 μg ml^–1 | Serum dalotuzumab, Median [5, 7]: 33.8 μg ml^–1 | Serum dalotuzumab, Range [5, 7]: 29.3–56.6 μg ml^–1 | Serum dalotuzumab, Median [5, 8]: 52.2 μg ml^–1 | Serum dalotuzumab, Range [5, 8]: 45.2–102 μg ml^–1 | Serum dalotuzumab, Median [5, 9]: 63.5 μg ml^–1 | Serum dalotuzumab, Range [5, 9]: 43.7–86.4 μg ml^–1 | Serum dalotuzumab, Median [5, 10]: 52.3 μg ml^–1 | Serum dalotuzumab, Range [5, 10]: 45.4–92.3 μg ml^–1 | Serum dalotuzumab, Median [5, 14]: 49.6 μg ml^–1 | Serum dalotuzumab, Range [5, 14]: 32.5–66.7 μg ml^–1 | Trough concentrations (Ctrough) after the first administration ([5]; dalotuzumab 7.5 and 10 mg kg^–1, generally exceeded the target threshold level): > 25 μg ml^–1
